Laboratory results from ChEMBL document CHEMBL1158125, “seco-Cycloartane triterpenes from Gardenia aubryi” (J Nat Prod, 2006).
Counter-ions that a name gives are not always drawn.

Columns and labels:
Assay type in all cases: functional, cell-based
MCF7 = test: Cytotoxicity against human MCF7 cells after 48 hrs by MTT assay; details: MCF7, 48 h
Summary of the method: (§1)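 Cells grown in DMEM with penicillin (100 U/mL), streptomycin (100 μg/mL) and 10% FBS at 37 °C, 5% CO2, and seeded at 5000 cells/well. After 24 h, compounds were added diluted in DMSO and left for 48 h. Medium was then replaced with MTT (1 mg/mL final, serum-free phenol-red-free RPMI) for 4 h. Formazan was dissolved in isopropanol and read at 550 nm (reference 690 nm). IC50 reported.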

HeLa = test: Cytotoxicity against human HeLa cells after 48 hrs by MTT assay; summary of the method: as §1
PC-3 = test: Cytotoxicity against human PC-3 cells after 48 hrs by MTT assay; details: PC-3, 48 h; summary of the method: as §1
MDA-MB-231 = test: Cytotoxicity against human MDA-MB-231 cells after 48 hrs by MTT assay; details: MDA-MB-231, 48 h; summary of the method: as §1

`COc1cccc2c1C(=O)c1c(O)c3c(c(O)c1C2=O)C[C@@](O)(C(C)=O)C[C@@H]3O[C@H]1C[C@H](N)[C@H](O)[C@H](C)O1` [DAUNORUBICIN HYDROCHLORIDE] showed an IC50 (MCF7) of 0.22 µM, an IC50 (HeLa) of 0.32 µM and an IC50 (PC-3) of 0.44 µM. For the same compound, the IC50 (MDA-MB-231) was 0.25 µM.
`C=C(CO)[C@@H]1CC[C@H]2[C@]3(CC[C@]4(C)[C@@H]([C@H](C)CCC=C(C)C)CC[C@@]24C)C[C@]13CCC(=O)O` [SECAUBRYENOL] showed an IC50 (MCF7) greater than 100 µM, an IC50 (HeLa) greater than 100 µM and an IC50 (PC-3) greater than 100 µM. It also gave an IC50 (MDA-MB-231) greater than 100 µM.
`C=C1C(=O)O[C@@H]2C[C@@H]3[C@]4(CC[C@]5(C)[C@@H]([C@H](C)CC(=O)C=C(C)C)CC[C@@]35C)C[C@]4(CCC(=O)OC)[C@H]12` [SECAUBRYOLIDE] showed an IC50 (MCF7) of 52 µM, an IC50 (HeLa) of 40 µM and an IC50 (PC-3) of 35 µM. It also gave an IC50 (MDA-MB-231) of 21 µM.
Compound `C=C(CO)[C@@H]1CC[C@H]2[C@]3(CC[C@]4(C)[C@@H]([C@H](C)CC[C@@H](O)C(C)(C)O)CC[C@@]24C)C[C@]13CCC(=O)O` [SECAUBRYTRIOL] has an IC50 (MCF7) greater than 100 µM, an IC50 (HeLa) greater than 100 µM and an IC50 (PC-3) greater than 100 µM. The IC50 (MDA-MB-231) was greater than 100 µM.
